NadD block = inhibitors of Staphylococcus aureus NadD | actives 0.78% (n = 360,000) | AID 602399 | inhibition, % at 20 µM | purified NadD enzyme, colorimetric absorbance read-out; in the data active = inhibition above about 26%
DNMT1 block = DNMT1 (human) enzyme inhibition. DNMT1 molecular beacon, Hinp1I cleavage, fluorescence. AID 588458. actives 0.83% (n = 360,000). P26358. inhibition (reported as % activation of signal), % at 10 µM; in the data active = inhibition above about 50%
LMPTP inh = blocks human LMPTP phosphatase; recombinant LMPTP-A, OMFP fluorogenic substrate, fluorescence intensity; inhibition, % at 20 µM; actives 0.22% (n = 360,000); AID 651560;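 active = compounds that cut the enzyme signal by at least half of the control window in the single-dose screen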;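 also: plate controls were DMSO wells with enzyme plus substrate for no effect and substrate without enzyme for full effect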
Target sequence (P24666 whole entry, looked up): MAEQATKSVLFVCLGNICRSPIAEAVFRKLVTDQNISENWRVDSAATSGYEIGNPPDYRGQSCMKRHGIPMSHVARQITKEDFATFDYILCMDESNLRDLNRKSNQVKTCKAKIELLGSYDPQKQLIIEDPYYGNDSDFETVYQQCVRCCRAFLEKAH
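Test system – LMPTP-A phosphatase enzyme · Quantity – 0.625 nM LMPTP-A final · Reagent – OMFP substrate, 400 µM final · Dosing – one test concentration per compound, 20 µM, with 3% DMSO overall · Timing – 50 min enzyme reaction at room temperature, protected from light · Detection – fluorescence intensity · Controls – substrate-only low control, DMSO enzyme-plus-substrate high control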
Scp-1 inhibitor = Scp-1 (human) phosphatase inhibition; actives 0.88% (n = 340,000); Q9GZU7; Recombinant Scp1, phosphopeptide, malachite green phosphate absorbance; inhibition, % at 20 µM;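 active = inhibition above about 50% at 20 µM, limit read from the data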;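 also: plate controls were DMSO wells with enzyme for no effect and wells lacking enzyme for full effect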
Target sequence (Q9GZU7 76-261 limits assumed): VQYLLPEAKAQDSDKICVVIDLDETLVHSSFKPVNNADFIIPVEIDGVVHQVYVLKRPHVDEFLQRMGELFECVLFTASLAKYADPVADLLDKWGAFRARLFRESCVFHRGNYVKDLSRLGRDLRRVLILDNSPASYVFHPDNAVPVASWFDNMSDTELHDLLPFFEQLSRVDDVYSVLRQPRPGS
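System: SCP-1 catalytic domain; Reagent: Phospho 17-mer peptide substrate; Doses: one concentration, 20 µM, with 1.0% DMSO; Incubation: 45 min room-temperature reaction, 5 min colour, 30 min stabiliser; Signal: Phosphate-binding colour reagent, absorbance read at 630 nm.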
STEP inh = STEP (human) phosphatase inhibition; P54829; recombinant STEP, OMFP fluorogenic substrate, fluorescence; inhibition, % at 20 µM; actives 0.25% (n = 360,000); AID 588621;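 active = inhibition at 20 µM, scaled per plate between control wells, above about 37%, limit read from the data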;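 also: 0% = DMSO with enzyme and substrate and 100% = substrate only without enzyme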
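System: STEP (striatal-enriched tyrosine phosphatase) enzyme, cell-free; medium: Bis-Tris pH 6.0 buffer with DTT, detergent; dosing: 20 µM, 1% DMSO; times: reaction 20 min, ambient temperature; detection: fluorescence, 480/540 nm; read-out basis: normalized % inhibition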
SUMO1 PPI mod = alters human SUMO1 binding to SIM partners; P63165; SUMO1 binding to a labelled peptide, TR-FRET, 1 h; inhibition, % at 20 µM; actives 0.33% (n = 360,000); AID 602429; in the data active = inhibition above about 37%
Target sequence (P63165 whole entry, looked up): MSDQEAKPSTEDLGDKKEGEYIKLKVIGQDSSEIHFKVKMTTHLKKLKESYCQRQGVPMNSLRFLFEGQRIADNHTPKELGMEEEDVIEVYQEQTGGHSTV
Scp1 confirm = confirmation of human Scp-1 phosphatase inhibitors. actives 61% (n = 2,500). shares compounds with Scp-1 inhibitor. inhibition, % at 20 µM. recombinant SCP-1 catalytic domain, phosphate release, malachite green absorbance;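 also: plate controls were DMSO with enzyme for no effect and buffer wells lacking enzyme for full effect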
MG interference = counter-screen for Scp-1 inhibitors: colorimetric interference; 2,500 tested, under 10 active; AID 540313; apparent inhibition (interference), % at 20 µM; shares compounds with Scp-1 inhibitor; Colorimetric interference counterscreen, malachite green absorbance 630 nm;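 also: compounds added after enzyme reaction finished so only phosphate colour detection is probed; plate controls were DMSO wells with completed Scp-1 reaction for no effect and substrate wells lacking enzyme for full effect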
Scp-1 Tm shift = Scp-1 (human) binding by thermal shift. shares compounds with Scp-1 inhibitor. Recombinant SCP1, Sypro Orange thermal shift Tm. thermal shift relative to vanadate control, % at 40 µM. actives 25% (n = 1,500);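 active = substances whose mean melting-temperature shift, as a percentage of the reference inhibitor's shift, reaches about 5.3%, limit read from the data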;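 also: 0% = Tm of DMSO wells and 100% = Tm with sodium orthovanadate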
An asterisk follows results filed as active; / = no result given. Shown are actives, neighbours in structure and some others; about 2.4% of the full set was active somewhere.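 The calls were made as follows, unless noted: active = inhibition of at least 30% at 20 µM; inactive = the rest.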

SMILES	NadD block	DNMT1 block	LMPTP inh	Scp-1 inhibitor	STEP inh	SUMO1 PPI mod	Scp1 confirm	MG interference	Scp-1 Tm shift
CCOC(=O)c1c(C)[nH]c(C)c1C(=O)COC(=O)c1ccc(Cl)c(S(=O)(=O)NCc2ccccc2)c1	-12	-7	2	-14	-4	-1	/	/	/
COc1ccc(CCNC(=O)[C@H](C)N2C(=O)N3CCc4c([nH]c5ccccc45)[C@@]3(C)C2=O)cc1	0	-7	-1	-7	1	0	/	/	/
CCOc1cc(/C=N/N=C2/NC(=O)C(CC(=O)O)S2)ccc1OCc1ccc(Cl)cc1 (stereo not given)	21	-1	1	75*	6	0	69*	-11	-14
CCCOc1ccc(-c2nnc(-c3cccs3)o2)cc1	-9	-4	1	67*	-2	18	-12	-19	/
Cc1ccc(S(=O)(=O)c2cc3ccccc3nc2N)cc1	-2	0	0	-5	-2	-2	/	/	/
O=C(Nc1cccc([N+](=O)[O-])c1)c1ccncc1	0	2	-1	0	1	-9	/	/	/
O=C(Cn1ccc(NC(=O)OCc2ccccc2)nc1=O)NCc1ccc2c(c1)OCO2	2	10	-2	3	1	-1	-8	-13	/
O=C(CCCc1nc(-c2ccccc2)no1)NCc1cccnc1	1	-12	1	70*	3	0	7	-11	/
COc1ccc(NC(=O)CSc2nc(-c3ccco3)nc3cc(=O)[nH]n23)cc1Cl	12	6	9	53*	14	5	25	-20	/
O=C(c1cc2nc(-c3ccc(F)cc3)cc(C(F)(F)F)n2n1)N1CCOCC1	-2	-1	-3	53*	-2	-3	-14	-9	/
O=C(/C=C/c1ccccc1)Nc1ccc(C(=O)N2CCCCC2)cc1	-2	2	1	-8	1	-15	/	/	/
Cc1ccccc1NC(=O)C1CCN(S(=O)(=O)c2cccc3nonc23)CC1	0	2	0	-1	0	-35	/	/	/
Cc1nc(NC(=O)CSC2=NCCS2)sc1C(=O)N(C)C	-3	1	0	7	1	-10	/	/	/
Cc1ccc2c(c1)C1OCCC1C1N2C(=O)C2C(C(=O)O)C3C=CC21O3 (stereo not given)	2	20	0	77*	2	2	34*	-17	4
CC(/C=C/c1ccco1)=N\NC(=O)c1cc(Cl)ccc1O	8	49	0	54*	2	36	68*	-13	16*
COc1ccc2c(c1)CCCC21NC(=O)N(CC(=O)c2cc(F)ccc2F)C1=O (stereo not given)	-1	-2	0	-11	0	4	/	/	/
O=C(O)c1ccc(S(=O)(=O)c2ccccc2)cc1	3	2	0	-8	-4	-3	/	/	/
O=C(N/N=C/C=C/c1ccco1)C(O)c1ccccc1 (stereo not given)	-2	39	-1	62*	-1	-2	53*	-11	2
CN1CCN(c2ccc(CNC(=O)c3ccc(-c4cnn(C)c4)c4ccoc34)cc2)CC1	-3	0	5	/	3	11	/	/	/
CCC(NC(=S)NC1CCCCC1)c1ccccc1 (stereo not given)	0	1	-1	/	2	4	/	/	/
COc1ccc(CCNC(=O)Nc2nc(C(N)COCc3ccccc3)cs2)cc1OC (stereo not given)	-5	1	-1	/	-2	-7	/	/	/
C[n+]1ccccc1/C=C/c1ccc(F)c(F)c1	18	4	0	102*	1	-14	-21	-21	/
O=C(CCc1nnc(COc2ccccc2)o1)NCc1ccccc1C(F)(F)F	1	-2	-1	-9	2	3	/	/	/
CC(=O)Nc1cc2c(c(Cl)c1Cl)-c1ccccc1C2=O	-10	17	23	80*	6	37	-15	-13	/
O=C(COC(=O)/C=C/c1ccco1)NCCN1C(=O)CSC1=O	-4	15	4	65*	6	-7	29	-16	/
Cc1cc(C)n(/N=C/c2c[nH]c3ccccc23)c(=O)c1C#N	-3	4	1	1	-1	-4	/	/	/
CC1(C)CNC(=O)c2sc(NC(=O)c3ccccc3Cl)nc2C1	-2	-2	0	-10	2	1	/	/	/
CCc1c(C)nc2cc(-c3cccc(Br)c3)[nH]n2c1=O	-5	2	1	93*	22	12	62*	-12	-4
F[B-](F)(F)c1cc2ccccc2s1	1	4	-2	-8	-2	3	/	/	/
